Results on 10 molecules are retold here after ChEMBL document CHEMBL2406929, “An optimized pyrimidinol multifunctional radical quencher” (ACS Med Chem Lett, 2013).

The species entered for assay [1] is Homo sapiens. The assay can be described thus: Decrease in total ATP level in human Friedreich's ataxia lymphocytes after 48 hrs by bioluminescence assay. It counts as functional. The gist of the method:
(§1)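 Total cellular ATP measured in CoQ10-deficient and FRDA lymphocytes grown in glucose-free medium supplemented with galactose, so that cells rely on oxidative phosphorylation. Compounds tested at 5, 10 and 25 μM for 48 h, added from DMSO (final <0.5%). ATP expressed as % of untreated control.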

The species named for assay [2] is Homo sapiens. The assay can be described thus: Decrease in total ATP level in CoQ10-deficient human GM17932 cells after 48 hrs by bioluminescence assay. The format is functional. In outline: as §1
A short description of assay [3]: Effect on total ATP level in human Friedreich's ataxia lymphocytes at 25 uM after 48 hrs by bioluminescence assay relative to control. It counts as functional. The gist of the method:
as §1

A short description of assay [4]: Effect on total ATP level in human Friedreich's ataxia lymphocytes at 10 uM after 48 hrs by bioluminescence assay relative to control. The format is functional. In outline: as §1
The nature of assay [5]: Effect on total ATP level in human Friedreich's ataxia lymphocytes at 5 uM after 48 hrs by bioluminescence assay relative to control. It counts as functional. In outline: as §1
The nature of assay [6]: Effect on total ATP level in CoQ10-deficient human GM17932 cells at 25 uM after 48 hrs by bioluminescence assay relative to control. It counts as functional. In outline:
as §1

A short description of assay [7]: Effect on total ATP level in CoQ10-deficient human GM17932 cells at 10 uM after 48 hrs by bioluminescence assay relative to control. The format is functional. The gist of the method: as §1
The nature of assay [8]: Effect on total ATP level in CoQ10-deficient human GM17932 cells at 5 uM after 48 hrs by bioluminescence assay relative to control. The format is functional. In outline:
as §1

For assay [9], the species on record is Homo sapiens. The assay can be described thus: Cytoprotective activity against diethyl maleate-induced loss of mitochondrial membrane integrity in human Friedreich's ataxia lymphocytes at 500 nM incubated overnight prior to diethyl maleate-treatment measured after 140 mins by TMRM staining-based FACS flow cytometric analysis relative to control. It counts as functional. The gist of the method: (§2)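 Δψm in FRDA lymphocytes after diethyl maleate treatment. Cells stained with 250 nM TMRM and analyzed by flow cytometry on the FL2-H channel, 10,000 events per sample. Result is the % of cells with intact Δψm (top-right quadrant). FCCP uncoupler used as positive control. Final DMSO <0.5%. Means ± SEM of three independent experiments run in duplicate.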
(A flow cytometer gives signals particle by particle.)

The species named for assay [10] is Homo sapiens. In words: Cytoprotective activity against diethyl maleate-induced loss of mitochondrial membrane integrity in human Friedreich's ataxia lymphocytes at 250 nM incubated overnight prior to diethyl maleate-treatment measured after 140 mins by TMRM staining-based FACS flow cytometric analysis relative to control. It counts as functional. In outline:
as §2

Assay [11] is filed under the species Homo sapiens. The assay can be described thus: Cytoprotective activity against diethyl maleate-induced loss of mitochondrial membrane integrity in human Friedreich's ataxia lymphocytes at 100 nM incubated overnight prior to diethyl maleate-treatment measured after 140 mins by TMRM staining-based FACS flow cytometric analysis relative to control. It counts as functional. The gist of the method: as §2

Assay [12] in a line: Cytoprotective activity against BSO-induced cell death in human Friedreich's ataxia fibroblasts preincubated for 12 hrs prior to BSO-treatment measured after 48 hrs by luminescence assay.
Assay [13] is filed under the species Homo sapiens. The assay can be described thus: Reversal of 4-nitrobenzoate-induced reduction in mitochondrial ATP level in CoQ10-deficient human Friedreich's ataxia lymphocytes at 5 uM after 6 days by bioluminescence assay. It counts as functional.
For assay [14], the species on record is Homo sapiens. The assay can be described thus: Antioxidant activity in human Friedreich's ataxia lymphocytes assessed as inhibition of diethyl maleate-induced lipid peroxidation at 100 to 500 nM incubated overnight prior to diethyl maleate-treatment measured after 120 mins by C11-BODIPY581/591 staining-based FACS flow cytometric analysis. It counts as functional. In outline:
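Glutathione depletion by diethyl maleate in FRDA lymphocytes. Cells stained with C11-BODIPY581/591; oxidized green fluorescence read by FACS on the FL1-H channel. Lipid peroxidation taken as the increase in geometric mean fluorescence intensity relative to the untreated control, expressed as % scavenging activity. Compounds added from DMSO (final DMSO <0.5%). Mean ± SEM, n = 3.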

Assay [15] is filed under the species Homo sapiens. In words: Decrease in mitochondrial ATP level in CoQ10-deficient human Friedreich's ataxia lymphocytes at 5 uM after 6 days by bioluminescence assay in presence of 4-nitrobenzoate. It counts as functional.
The species named for assay [16] is Homo sapiens. The assay can be described thus: Decrease in mitochondrial ATP level in CoQ10-deficient human Friedreich's ataxia lymphocytes at 5 uM after 6 days by bioluminescence assay. It counts as functional.
The species named for assay [17] is Homo sapiens. In words: Reversal of 4-nitrobenzoate-induced reduction in mitochondrial ATP level in CoQ10-deficient human Friedreich's ataxia lymphocytes at 10 uM after 6 days by bioluminescence assay. The format is functional.

Each structure is given as a SMILES string. The source made the active and inactive calls. No cut-off for these calls is given here.

For the molecule `CCCCCCCCCCC1=C(C)C(=O)C(OC)=C(OC)C1=O` [DECYLUBIQUINONE], the Activity result in the assay listed under Homo sapiens [1] is “Dose-dependent effect”; in the assay filed under Homo sapiens [2], “Dose-dependent effect”; in [3], 63%; in [4], 76%; in [5], 93%; in assay [6], 63%. The Activity was determined as 99% in assay [7]; 100% in [8]; 90% in the assay filed under Homo sapiens [9]; 82% in the assay listed under Homo sapiens [10]; 60% in the assay filed under Homo sapiens [11]. This molecule came in with an EC50 in assay [12] of 56 nM.
Consider `CCCCCCCCCCCCCCCCc1nc(N(C)C)nc(OC)c1O`, for which the Activity in assay [3] turned out to be 80%; in assay [4] it was 96%; in assay [5], 108%; in assay [6], 90%; in assay [7], 106%; in assay [8], 118%. Also, the results for the Activity in the assay filed under Homo sapiens [9], in the assay filed under Homo sapiens [10] and in the assay filed under Homo sapiens [11] were 92%, 90% and 81%, respectively. The result in the assay filed under Homo sapiens [13] was Active. The inhibition entry in the assay listed under Homo sapiens [14] was “Active”. In addition, a half-maximal response in [12] (EC50) required 25 nM.
Take `CCCCCCCCCCCCCCCCc1nc(N(C)C)nc(OC)c1OC(C)=O`: the Activity is listed as 92% in assay [3]; 101% in assay [4]; 109% in assay [5]; 96% in assay [6]; 109% in assay [7]; 116% in [8].
With `CCCCCCCCCCc1nc(N(C)C)nc(OC)c1O`, the Activity in assay [3] is recorded as 58%; in assay [4], 87%; in [5], 94%; in assay [6], 58%; in [7], 83%; in assay [8], 96%. For the same molecule, the results for the Activity in the assay listed under Homo sapiens [9], in the assay listed under Homo sapiens [10] and in the assay filed under Homo sapiens [11] were 88%, 80% and 68%, respectively. This molecule also displayed an EC50 in assay [12] of 68 nM.
For `CCCCCCCCCCCCCCc1nc(N(C)C)nc(OC)c1O`, the Activity in [3] is on record as 55%; in assay [4] it was 97%; in assay [5] it was 109%; in [6], 65%; in assay [7], 97%; in assay [8], 105%. The Activity amounted to 92% in the assay listed under Homo sapiens [9], 88% in the assay filed under Homo sapiens [10] and 77% in the assay filed under Homo sapiens [11]. For the same molecule, the inhibition entry in the assay listed under Homo sapiens [14] is “Active”. Further, in [12], the concentration for a half-maximal effect (EC50) turned out to be 22 nM.
As for `COc1nc(N(C)C)nc(CCCCCCCCCCOCC23CC4CC(CC(C4)C2)C3)c1O`, the Activity in [3] worked out at 72%; in assay [4], 103%; in assay [5], 107%; in assay [6] it was 64%; in assay [7], 97%; in [8], 105%. For the same molecule, the values for the Activity in the assay listed under Homo sapiens [9], in the assay listed under Homo sapiens [10] and in the assay filed under Homo sapiens [11] were 90%, 82% and 63%, respectively. Further, the inhibition result in the assay filed under Homo sapiens [14] is “Active”. Moreover, in assay [12], the half-maximal effective concentration (EC50) turned out to be 32 nM.
Consider `COC1=C(OC)C(=O)C(CCCCCCCCCCO)=C(C)C1=O` [IDEBENONE], for which the outcome in the assay filed under Homo sapiens [15] and in the assay filed under Homo sapiens [16] was Active. Also, the Activity entry was “Dose-dependent effect” in the assay listed under Homo sapiens [1]; “Dose-dependent effect” in the assay listed under Homo sapiens [2]; 3% in assay [3]; 46% in [4]; 73% in assay [5]; 2% in assay [6]. For the same molecule, the Activity in assay [7] stood at 46%; in assay [8], 80%; in the assay filed under Homo sapiens [9], 45%; in the assay listed under Homo sapiens [10] it was 26%; in the assay filed under Homo sapiens [11] it was 18%. Besides, the EC50 in assay [12] was 551 nM.
Regarding `Cc1nc(N(C)C)nc(CCCCCCCCCCO)c1O`, the Activity came to 28% in assay [3]; 46% in [4]; 77% in assay [5]; 46% in assay [6]; 86% in assay [7]; 99% in [8]. The Activity in the assay listed under Homo sapiens [9] stood at 56%; in the assay listed under Homo sapiens [10], 37%; in the assay filed under Homo sapiens [11], 25%. The molecule also gave an EC50 in [12] of 456 nM.
For the molecule `CCCCCCCCCCCCCCCCCCc1nc(N(C)C)nc(OC)c1O`, the Activity in assay [3] was determined as 102%; in assay [4], 102%; in assay [5] it was 101%; in assay [6], 96%; in assay [7], 98%; in assay [8], 98%. Also, the Activity in the assay filed under Homo sapiens [9] was found to be 73%; in the assay listed under Homo sapiens [10] it was 55%; in the assay listed under Homo sapiens [11], 39%. Moreover, the inhibition result in the assay filed under Homo sapiens [14] was “Active”. Besides, the EC50 in assay [12] was 266 nM.
As to `COc1nc(N(C)C)nc(CCCCCCCCCCO)c1O`, in the assay filed under Homo sapiens [17], the outcome was inactive. Moreover, the Activity in assay [3] was found to be 46%; in assay [4], 66%; in [5] it was 80%; in assay [6] it was 54%; in assay [7], 95%; in assay [8], 102%. The Activity was determined as 68% in the assay listed under Homo sapiens [9], 48% in the assay filed under Homo sapiens [10] and 32% in the assay filed under Homo sapiens [11]. Also, in the assay listed under Homo sapiens [13], the result was Active. Moreover, in the assay listed under Homo sapiens [14], the inhibition entry was “Active”. Further, in assay [12], the response was half-maximal at 345 nM (EC50).

By EC50 is commonly meant the concentration that produces a half-maximal response. Lower therefore signals an effect from little substance.
